# According to ChEMBL document CHEMBL3813673, “Bistacrine derivatives as new potent antimalarials” (Bioorg Med Chem, 2016):
# How the values were obtained:
# [1] = Selectivity index, ratio of IC50 for mouse J774.1 cells to IC50 for chloroquine-sensitive ring-stage Plasmodium falciparum 3D7; format: toxicity; details: read-out: Ratio IC50
# [2] = Selectivity index, ratio of IC50 for mouse J774.1 cells to IC50 for ring-stage Plasmodium falciparum Dd2; format: toxicity; details: read-out: Ratio IC50
# Plasmodium falciparum [3] = test: Antimalarial activity against chloroquine-resistant Plasmodium falciparum Dd2 assessed as parasite viability after 72 hrs by malstat assay; format: functional, organism-based; details: Dd2, 72 h
# [4] = Cytotoxicity against mouse J774.1 cells after 24 hrs by AlamarBlue based cytotoxicity assay; format: cell-based; details: J774.1, 24 h
# Outline: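 Compounds dissolved in DMSO and serially diluted. Cells incubated with them at 37 °C, 5% CO2 for 24 h. AlamarBlue solution then added and plates incubated for a further 24 and 48 h.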
# Plasmodium falciparum [5] = test: Antimalarial activity against chloroquine-sensitive ring-stage Plasmodium falciparum 3D7 assessed as parasite viability after 72 hrs by malstat assay; format: functional, organism-based; details: 3D7, 72 h
# Outline: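 P. falciparum 3D7: synchronized ring stages plated at 1% parasitemia with compounds dissolved in DMSO; 0.5% DMSO as negative control. Cultured in triplicate for 72 h, then viability read by Malstat assay (parasite lactate dehydrogenase activity). Each compound tested twice; IC50 and standard deviation calculated.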
# [6] = Reversible inhibition of recombinant Plasmodium falciparum falcipain 2 assessed as hydrolysis of Cbz-Phe-Arg-AMC measured after 10 mins by spectrofluorometric method
# Outline: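 Substrate added to buffer containing falcipain-2 and a range of inhibitor concentrations. Fluorescence (ex 380, em 460 nm) followed over 10 min, in duplicate. Slopes (ΔF/min) of the progress curves plotted against inhibitor concentration; IC50 obtained by nonlinear regression.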
# Plasmodium falciparum [7] = test: Inhibition of recombinant Plasmodium falciparum falcipain 2 assessed as hydrolysis of Cbz-Phe-Arg-AMC measured after 5 mins at 20 uM by spectrofluorometric method
# Outline: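 Recombinant falcipain-2 with Cbz-Phe-Arg-AMC substrate in 50 mM sodium acetate, pH 5.5, with 5 mM EDTA and 200 mM NaCl. Released AMC read by fluorescence (ex 380 nm, em 460 nm). Single-concentration screen; compounds giving over 35% inhibition went on to kinetic assays. Run twice.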
# [8] = Inhibition of beta-hematin formation; format: physicochemical
# Outline: (§1)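 Heme–pyridine complex absorbance, which obeys Lambert–Beer's law, used to quantify free heme in heme/hemozoin mixtures and so judge inhibition of β-hematin formation. Chloroquine served as positive control and DMSO as negative control.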
# [9] = Inhibition of beta-hematin formation in acetate solution at pH 4.5 measured after 60 mins by pyridine-based spectrophotometric assay; format: physicochemical; outline: as §1
SMILES,selectivity ratio [1],selectivity ratio [2],IC50 (Plasmodium falciparum [3]),IC50 [4],IC50 (Plasmodium falciparum [5]),IC50 [6],inhibition (Plasmodium falciparum [7]),IC50 [8],IC50 [9]
c1ccc2c(NCCCCCCCCCCNc3c4c(nc5ccccc35)CCCC4)c3c(nc2c1)CCCC3,16.4,12.9,140 nM,1800 nM,110 nM,–,–,–,–
Clc1ccc2c(NCCCCCCNc3c4c(nc5cc(Cl)ccc35)CCCC4)c3c(nc2c1)CCCC3,90,–,–,1800 nM,20 nM,17300 nM,36.9%,–,–
CCOC1CCc2nc3cc(Cl)ccc3c(NCCCCCCCCCNc3c4c(nc5cc(Cl)ccc35)CCC(OCC)C4)c2C1 (stereo unspecified),9,–,160 nM,1740 nM,200 nM,–,25%,–,–
c1ccc2c(NCCCCCCCNc3c4c(nc5ccccc35)CCCC4)c3c(nc2c1)CCCC3,27.1,8.64,220 nM,1900 nM,70 nM,–,–,–,–
CC1(C)CCc2c(nc3cc(Cl)ccc3c2NCCCCCCNc2c3c(nc4cc(Cl)ccc24)CC(C)(C)CC3)C1,50,–,–,1500 nM,30 nM,–,–,–,–
Nc1c2c(nc3ccc([N+](=O)[O-])cc13)CCCC2,–,–,–,44600 nM,3230 nM,–,–,–,–
COc1ccc2nc3c(c(NCCCCCCCCCNc4c5c(nc6ccc(OC)cc46)CCCC5)c2c1)CCCC3,15,–,160 nM,1700 nM,110 nM,14900 nM,62.2%,–,–
c1ccc2c(NCCCCCCCCNc3c4c(nc5ccccc35)CCCC4)c3c(nc2c1)CCCC3,17.3,6.33,300 nM,1900 nM,110 nM,17100 nM,34.4%,–,–
CC1CCc2nc3cc(Cl)ccc3c(NCCCCCCNc3c4c(nc5cc(Cl)ccc35)CCC(C)C4)c2C1 (stereo unspecified),260,–,–,7800 nM,30 nM,–,–,–,–
CC1(C)CCc2c(nc3ccccc3c2NCCCCCCNc2c3c(nc4ccccc24)CC(C)(C)CC3)C1,60,–,–,1800 nM,30 nM,–,–,–,–
CCN(CC)CCCC(C)Nc1ccnc2cc(Cl)ccc12 (stereo unspecified) [CHLOROQUINE],–,–,–,18400 nM,–,–,–,3.01 equiv,1.91 equiv
CC1CCc2c(nc3ccc([N+](=O)[O-])cc3c2NCCCCCCNc2c3c(nc4ccc([N+](=O)[O-])cc24)CC(C)CC3)C1 (stereo unspecified),1250,–,–,25000 nM,20 nM,5200 nM,56.7%,–,–
CCCC1CCc2nc3ccc(Cl)cc3c(N)c2C1 (stereo unspecified),–,–,–,8400 nM,210 nM,–,–,–,–
c1ccc2c(NCCCCCCNc3c4c(nc5ccccc35)CCCC4)c3c(nc2c1)CCCC3,29.7,–,–,2970 nM,100 nM,–,–,–,–
CCCC1CCc2nc3ccccc3c(N)c2C1 (stereo unspecified),–,–,–,43000 nM,1520 nM,–,–,–,–
CC1(C)CCc2c(nc3ccc([N+](=O)[O-])cc3c2NCCCCCCNc2c3c(nc4ccc([N+](=O)[O-])cc24)CC(C)(C)CC3)C1,198,–,–,7900 nM,40 nM,–,–,–,–
Nc1c2c(nc3ccc(Cl)cc13)CCCC2,–,–,–,43200 nM,4020 nM,–,–,–,–
Nc1c2c(nc3ccccc13)CCCC2 [TACRINE],–,–,–,> 100000 nM,12500 nM,–,–,–,–
CC1CCc2c(nc3cc(Cl)ccc3c2NCCCCCCNc2c3c(nc4cc(Cl)ccc24)CC(C)CC3)C1 (stereo unspecified),30,–,–,1500 nM,50 nM,–,–,–,–
Cc1ccc2nc3c(c(N)c2c1)CCCC3,–,–,–,44300 nM,2040 nM,–,–,–,–
c1ccc2c(NCCCCCNc3c4c(nc5ccccc35)CCCC4)c3c(nc2c1)CCCC3,2.86,3.27,550 nM,1800 nM,630 nM,–,–,–,–
